Results reported in ChEMBL document CHEMBL1153083, “Antiprotozoal, anticancer and antimicrobial activities of dihydroartemisinin acetal dimers and monomers” (Bioorg Med Chem, 2009).

Tests used:
SK-OV-3 = assay: Cytotoxicity against human SKOV3 cells after 48 hrs by neutral red assay; assay type: functional, cell-based; settings: sk-ov-3
Procedure, shortened: (§1)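 Cells seeded at 25,000 per well and incubated 24 h, then exposed to samples for 48 h. Viable cells were counted by neutral red, with DMSO as vehicle control. IC50 or TC50 values were derived from logarithmic plots of growth inhibition versus concentration.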

Escherichia coli = assay: Antibacterial activity against Escherichia coli ATCC 35218 by modified CLSI/NCCLS method; assay type: functional, organism-based; settings: Escherichia coli, ATCC 35218; read-out: IC50
Pseudomonas aeruginosa = assay: Antibacterial activity against Pseudomonas aeruginosa ATCC 27853 by modified CLSI/NCCLS method; assay type: functional, organism-based
Leishmania donovani = assay: Antileishmanial activity against Leishmania donovani promastigotes after 48 hrs by alamar blue assay; assay type: functional, organism-based; settings: Leishmania donovani, 48 h
KB = assay: Cytotoxicity against human KB cells after 48 hrs by neutral red assay; assay type: functional, cell-based; settings: kb; procedure, shortened: as §1
[1] = Toxicity against african green monkey Vero cells; assay type: cell-based; settings: chlorocebus sabaeus; procedure, shortened: as §1
Plasmodium falciparum [2] = assay: Antiplasmodial activity against Plasmodium falciparum W2 infected in RBCs by parasitic LDH release assay; assay type: functional, organism-based
Procedure, shortened: (§2)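 Infected erythrocytes at 2% parasitemia and 2% hematocrit, in RPMI 1640 with 10% human serum and amikacin 60 μg/mL, were exposed to serial dilutions under N2/O2/CO2 (90:5:5) at 37°C for 72 h. LDH was read with Malstat reagent (30 min), then NBT/PES in the dark (60 min), stopped with 5% acetic acid, at 650 nm. IC50 came from percent growth dose-response curves.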

[3] = Selectivity index, ratio of TC50 for african green monkey (Cercopithecus aethiops) Vero cells to IC50 for Plasmodium falciparum W2; assay type: toxicity, cell-based
[4] = Toxicity against pig LLC-PK11 cells after 48 hrs by neutral red assay; assay type: cell-based, Sus scrofa; settings: llc-pk11, 48 h; procedure, shortened: as §1
Cryptococcus neoformans = assay: Antifungal activity against Cryptococcus neoformans ATCC 90113 by modified CLSI/NCCLS method; assay type: functional, organism-based
SK-MEL = assay: Cytotoxicity against human SK-MEL cells after 48 hrs by neutral red assay; assay type: functional, cell-based; settings: sk-mel; procedure, shortened: as §1
Candida albicans = assay: Antifungal activity against Candida albicans ATCC 90028 by modified CLSI/NCCLS method; assay type: functional, organism-based
[5] = Selectivity index, ratio of TC50 for african green monkey (Cercopithecus aethiops) Vero cells to IC50 for Plasmodium falciparum D6; assay type: toxicity, cell-based
Vero = assay: Toxicity against african green monkey Vero cells after 48 hrs by neutral red assay; assay type: cell-based; settings: chlorocebus sabaeus, vero, 48 h; procedure, shortened: as §1
Plasmodium falciparum [6] = assay: Antiplasmodial activity against Plasmodium falciparum D6 infected in RBCs by parasitic LDH release assay; assay type: functional, organism-based; procedure, shortened: as §2
BT-549 = assay: Cytotoxicity against human BT549 cells after 48 hrs by neutral red assay; assay type: functional, cell-based; settings: bt-549; procedure, shortened: as §1
[7] = Cytotoxicity against human NCI60 cells after 48 hrs by neutral red assay; assay type: functional; settings: NCI60, 48 h
Staphylococcus aureus = assay: Antibacterial activity against methicillin-resistant Staphylococcus aureus ATCC 43300 by modified CLSI/NCCLS method; assay type: functional, organism-based
[8] = test system: Mycobacterium intracellulare; assay: Antibacterial activity against Mycobacterium intracellular ATCC 23068 by Franzblau method; assay type: functional, organism-based
Aspergillus fumigatus = assay: Antifungal activity against Aspergillus fumigatus ATCC 90906 by modified CLSI/NCCLS method; assay type: functional, organism-based

C[C@H]1[C@@H](OCc2cc(O)cc(O[C@H]3O[C@@H]4O[C@@]5(C)CC[C@H]6[C@H](C)CC[C@@H]([C@H]3C)[C@@]46OO5)c2)O[C@@H]2O[C@@]3(C)CC[C@H]4[C@H](C)CC[C@@H]1[C@@]24OO3
IC50 (SK-OV-3): Not Active
IC50 (Escherichia coli): 22300 nM
IC50 (Pseudomonas aeruginosa): Not Active
IC90 (Leishmania donovani): 32700 nM
IC50 (Leishmania donovani; read-out: IC50): 5900 nM
IC50 (KB): Not Active
CC50 [1]: > 7070 nM
IC50 (Plasmodium falciparum [2]): 4.2 nM
selectivity ratio [3]: > 1700
TC50 [4]: Not Active
IC50 (Cryptococcus neoformans): 1490 nM
IC50 (SK-MEL): Not Active
IC50 (Candida albicans): Not Active
selectivity ratio [5]: > 2380
TC50 (Vero): Not Active
IC50 (Plasmodium falciparum [6]): 3 nM
IC50 (BT-549): Not Active
GI50 [7]: 24.5 nM
TGI [7]: 2820 nM
CC50 ([7]; read-out: LC50 (the source's name)): 15100 nM
IC50 (Staphylococcus aureus): Not Active
IC50 [8]: Not Active
IC50 (Aspergillus fumigatus): Not Active
